Results reported in the EternaBench riboswitch data.

System: MS2 coat protein
Assay: apparent Kd, MS2 coat protein; higher = weaker binding; RNA-MaP array; FMN 200 µM where present
Procedure, shortened: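 On Illumina sequencing-chip clusters, designs were transcribed by stalled E. coli RNA polymerase and titrated with SNAP-549-labelled MS2 coat protein (0.7 or 1.5 nM, doubling to 3 µM), without and then with constant ligand, in 100 mM Tris-HCl pH 7.5, 80 mM KCl, 4 mM MgCl2, BSA, DTT, yeast tRNA and Tween-20. Apparent Kd is the median of filtered per-cluster curve fits to green signal normalised to red-channel RNA signal and control-cluster median Fmax.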

[1] = designed as: OFF switch for flavin mononucleotide, no ligand
[2] = ligand present: flavin mononucleotide, designed as: OFF switch for flavin mononucleotide
[3] = designed as: ON switch for flavin mononucleotide, no ligand
[4] = ligand present: flavin mononucleotide, designed as: ON switch for flavin mononucleotide

Sequence	apparent Kd [1]	apparent Kd [2]	apparent Kd [3]	apparent Kd [4]
AAAAAGGCAGGAUAUACAAAAAAAAAAAAAAAAAAGGAGGGACAUGAGGAUCACCCAUGUAGAAGGGCCAAAAA	66.5 nM	134 nM	–	–
ACAUGAUCAGGAUAUACAUGAGGAUCACCCAUGUAUUUCAAAAAGGGACUUUCUUUAUGUAGAAGGGAUCUUGU	15.8 nM	43.1 nM	–	–
GCUGUGGCAUGAGGAUAUGGUCACCUUUGGUGACCAGAAGGCAUGUCAAUAGACAUGAGGAUCACCCAUGUAGUUAACACAGCA	–	–	561 nM	42.4 nM
UGAACCCAUGUUAGGAUAUCAGGCCGAGGAAGUUCUGAGAAGGGACAUGAGGAUCACCCAUGUAUAAAAGAAAC	70.6 nM	41.8 nM	–	–
GGUUACAUCGGAGGAUAUCAUGUAAAUACAUGAGGAUCACCCAUGUCGAUGGAGACAUCGGAGAUUGAGAAGGCCGAUGUACCG	–	–	170 nM	7.97 nM
ACGACGAAAGUCGAACGAUGUAGCAGAAGGACAUGAGGAUCACCCAUGUAAAAUGUAACAGCCAUGUAGGAUAUGCUACAUCGA	31.3 nM	238 nM	–	–
CAGGUGUUAGGAUAUCGGAGAUUGAGGCAGACGGGAAUAUUCGAGAAGGAACAUGAGGAUCACCCAUGUAGUAG	24.5 nM	28.9 nM	–	–
CCCAACGUAACGCCACGUUGAGAGCAGGAUAUUCCGCCGUGAUCUACAUGAGGAUCACCCAUGUGGAAGAAGGGCUACACAAAA	16.3 nM	146 nM	–	–
CAAAAGUAUAACAAUUUCGAGGCACAGGAUAUGAGUGUGCACAUGAGGAUCACCCAUGUUAUAACUUAGAAGGGUGACCAUUGC	–	–	265 nM	443 nM
GGGCUCGGAGGAUAUACAUGAGGAUCACCCAUGUAGGGCUCGGGUAUUUCUGGGUCUUGUAGAAGGCUGGGUCU	21.3 nM	30 nM	–	–
AAUUUACAGGGAGGAUAUACAUGAGGAUCACCCAUGUCAUCAUAUGAUAUUUCUUUUGUAUGAGUGUAGAAGGCCCAACUACCA	18.2 nM	18.3 nM	–	–
UAGGGAGGAGGGAGGGAGACAUGAGGAUCACCCAUGUAAUGUCAGGAUAUUCUCAUAUUAUAUUAGGAGAAGGGAUACAUAUCU	49.7 nM	24.7 nM	–	–
GUCCUCCGUGCCCUUAACGCACAUGAGGAUCACCCAUGUAGGAGAAGGGCCCAACAAAUCAAAGGGCAGGAUAUCCAAAUCAUG	75.1 nM	18.9 nM	–	–
GGAUCGAGUGUGAGGAUAUGCUGGUCCUUGGAUCAGCAGAAGGCACAUGAGGAUCACCCAUGUGAUAUCGAUCC	56.1 nM	541 nM	–	–
AAUGUUUGAUUCCACUUAUACAUGAGGAUCACCCAUGUUAUCGAGGAUAUGCAUUAGAGUGUUUAGCAGAAGGCGAUGUAAAUG	7.34 nM	24.1 nM	–	–
UGUCGGAGCAGAGGAUAUUACAUGAGGAUCACCCAUGUAUGAACCAAUAGUUGGAAACAGCAAUGUAAGAAGGCUGCUCCGACA	11.5 nM	94.6 nM	–	–
AUCAUGCUCAAGAAGGACAUGAGGAUCACCCAUGUAGGAUAUUGGGCGGUCACUUCUAGCUUGUGUGUAUCUGAAUACUCCAGG	–	–	20.4 nM	–
GUGCCUAACUAGAAGGCCCAAUGCAAAGCAUAGGGAGGAUAUGGGUUUAAUAAAUAAACAUGAGGAUCACCCAUGUGGCACAAA	–	–	45.5 nM	10.1 nM
UGGUACUAGGGAGGAUAUGGGAAGAUACAUGAGGAUCACCCAUGUUUAAGAAUGCCCAGAGGCAACUAGAAGGCCCUAGUACCU	–	–	66.2 nM	16.9 nM
UAUAUAUAGUAAGGAUAUGUAUUAAUUUUAUUAACAGAAGGUACUGACAUGAGGAUCACCCAUGUUUUAGUGUGGGCAUGUAGA	84.2 nM	149 nM	–	–
AGGCAGCAAGGAUAUACAUAAUUCCUACAAGUCAGCAUAGGACAUGAGGAUCACCCAUGUAGAAGGUGCAAAGA	24.1 nM	46.3 nM	–	–
GUAAAGUGAGGAUAUGGUAAAGUAAUUAUUUAGUAAGUAAUCCAGAAGGCACAUGAGGAUCACCCAUGUAAAUG	31.3 nM	36.8 nM	–	–
GCGUAUUAGGUGUAGCUAGUCAUUCAAGAAGGGUGGAGAACAUGAGGAUCACCCAUGUAGUUUAUACAGGAUAUUGAUAUACGC	–	–	489 nM	101 nM
